Published values from different studies.
Each line is one published result; the experiments were not run side by side.
TYK2 JH1: Non-receptor tyrosine-protein kinase TYK2, JH1 (TYK2, Homo sapiens, UniProt P29597)
TYK2: Non-receptor tyrosine-protein kinase TYK2 (TYK2, Homo sapiens, UniProt P29597)
TYK2 JH2: Non-receptor tyrosine-protein kinase TYK2, JH2 (TYK2, Homo sapiens, UniProt P29597)

CS(=O)(=O)NCC[C@H](NC(=O)c1cncc2c1cnn2-c1ccc(F)cc1)c1ccnc(S(C)(=O)=O)c1
remaining binding (TYK2 JH1; cell-free assay; competition with immobilised ligand; 1 µM): 100%

Oc1cccc(-c2nc(N3CCOCC3)c3oc4ncccc4c3n2)c1
remaining signal (TYK2; cell-free assay; 0.5 µM): 73.6%

Cn1nc(C(=O)NCc2ccc(C(=O)O)cc2)cc1-c1ccc2[nH]ccc2c1
remaining binding (TYK2 JH2; cell-free assay; competition with immobilised ligand; 0.1 µM): 94%

O=C(Nc1cnn(-c2csc(C(=O)NC3COC3)c2)c1)Nc1c(F)cccc1Cl
remaining activity (TYK2; enzyme activity; inhibitor; 5 µM): 89.3%

N[C@@H]1CCN(c2nccc(-c3cnn4ncccc34)n2)C1
remaining binding (TYK2; binding; 1 µM): 100%

CN(C)C(=O)Cn1cc(-c2nc(C3(c4ccc(-c5cnc(N)nc5)cc4)CC3)no2)cn1
remaining binding (TYK2 JH2; cell-free assay; competition with immobilised ligand; 1 µM): 90%

CCCS(=O)(=O)Nc1ccc(F)c(C(=O)c2c[nH]c3ncc(-c4ccc(Cl)cc4)cc23)c1F
inhibition (TYK2; enzyme activity; inhibitor; 1 µM): < 10%

CC1=C(C#N)[C@@H](c2ccc3[nH]nc(C)c3c2)C(C#N)=C(c2ccc(Cl)cc2)N1
remaining binding (TYK2 JH1; cell-free assay; competition with immobilised ligand; 1 µM): 73.1%

COc1cc2ncnc(Nc3ccc(Oc4ccccc4)cc3C)c2cc1OC
inhibition (TYK2; enzyme activity; inhibitor; 1 µM): 7%

CC/C(=N\NC(=O)NCc1cccc(O)c1)c1ccc(O)c(C)c1O
inhibition (TYK2; enzyme activity; inhibitor; 0.1 µM): 7.2%

O=C1CCc2cc(Nc3cc(OC4CCOCC4)c([N+](=O)[O-])cc3Cl)ccc2N1
remaining binding (TYK2 JH2; cell-free assay; competition with immobilised ligand; 1 µM): 94%

CN(CCCC(F)(F)F)c1nccc(-c2cnn3ncccc23)n1
remaining binding (TYK2; binding; 1 µM): 100%

CCN(CC)CCNC(=O)c1c(C)[nH]c(/C=C2\C(=O)Nc3ccc(F)cc32)c1C
remaining signal (TYK2; cell-free assay; 0.5 µM): 52.6%

Nc1ncnc2occ(-c3ccc(NC(=O)Nc4cc(C(F)(F)F)ccc4F)cc3)c12
remaining signal (TYK2 JH1; cell-free assay; inhibitor; 20 µM): 55%

N#CCCc1ccc2c(c1)-c1[nH]c3ccc([N+](=O)[O-])cc3c1CC(=O)N2
remaining signal (TYK2; cell-free assay; 0.5 µM): 48.1%

COc1cc(Cl)c(C(=O)N[C@@H](CN[C@H]2CC[C@@H](N)CC2)Cc2ccc(C#N)cc2)cc1-c1ccc(CN[C@H](C)c2ccc(C)cc2)o1
remaining activity (TYK2; enzyme activity; inhibitor; 1 µM): 105%

CS(=O)(=O)Nc1cccc(-c2csc(NC(=O)CSc3nc4nccnc4c(=O)n3CCc3ccccc3)n2)c1
inhibition (TYK2; enzyme activity; inhibitor; 10 µM): -1%

c1cnn2ncc(-c3ccnc(N4CCC45COC5)n3)c2c1
remaining signal (TYK2 JH1; cell-free assay; 1 µM): 64%

Cc1ccc(NC(=O)c2ccc(C)c(C(F)(F)F)c2)cc1C#Cc1nn(C2CCC(O)CC2)c2ncnc(N)c12 (stereo not shown)
remaining signal (TYK2; cell-free assay; 10 µM): 36%

CC(C)(C)c1nc2c(s1)c1nc(N)ncc1c1ccc(NS(=O)(=O)c3c(F)cccc3F)c(F)c12
remaining activity (TYK2; enzyme activity; inhibitor; radiometric; 1 µM): 92%

CC(=O)N1CCC(c2ccc(C(=O)NC3=NCCN3)cc2C(F)(F)F)CC1
remaining binding (TYK2 JH1; cell-free assay; competition with immobilised ligand; 1 µM): 100%

Cc1cc(NC(=O)c2cccc3cc(-c4cccc5[nH]nc(N)c45)ccc23)ccc1F
activity vs control (TYK2; enzyme activity; inhibitor; 0.1 µM): 94%

CN(c1nccc(-c2cnn3ncccc23)n1)C1CC1
remaining binding (TYK2; binding; 1 µM): 100%

O=C1NC(=O)c2cc(Nc3ccc(F)cc3)c(Nc3ccc(F)cc3)cc21
remaining signal (TYK2; cell-free assay; 0.5 µM): 80.6%

CN(C)c1nccc(-c2cnc3ncccn23)n1
remaining binding (TYK2 JH1; cell-free assay; competition with immobilised ligand; 1 µM): 83%

CCC(=O)N[C@@H]1CC[C@H](C(=O)N(C)c2ccc(-c3nc4ccccc4o3)cc2)C1
remaining binding (TYK2 JH2; cell-free assay; competition with immobilised ligand; 1 µM): 100%

C[C@H]1CCN(c2nccc(-c3cnn4ncccc34)n2)C1
remaining binding (TYK2; binding; 1 µM): 51%

c1ccc(N2CCN(Cc3nc4ccccc4[nH]3)CC2)nc1
remaining binding (TYK2 JH2; binding; competition with immobilised ligand; 1 µM): 100%
